Data from ChEMBL document CHEMBL5705885, “CYT387, a selective JAK1/JAK2 inhibitor: in vitro assessment of kinase selectivity and preclinical studies using cell lines and primary cells from polycythemia vera patients” (Leukemia, 2009).

Assays:
[1] = target: Macrophage-stimulating protein receptor (Homo sapiens, UniProt Q04912); experiment: Inhibition of MST1R (unknown origin)
[2] = target: T1, Serine/threonine-protein kinase B-raf (Homo sapiens, UniProt P15056); conditions: dose 100.0 nM
[3] = target: T2, Proto-oncogene tyrosine-protein kinase ROS (Homo sapiens, UniProt P08922); conditions: dose 100.0 nM
T2 sequence (P08922 whole entry): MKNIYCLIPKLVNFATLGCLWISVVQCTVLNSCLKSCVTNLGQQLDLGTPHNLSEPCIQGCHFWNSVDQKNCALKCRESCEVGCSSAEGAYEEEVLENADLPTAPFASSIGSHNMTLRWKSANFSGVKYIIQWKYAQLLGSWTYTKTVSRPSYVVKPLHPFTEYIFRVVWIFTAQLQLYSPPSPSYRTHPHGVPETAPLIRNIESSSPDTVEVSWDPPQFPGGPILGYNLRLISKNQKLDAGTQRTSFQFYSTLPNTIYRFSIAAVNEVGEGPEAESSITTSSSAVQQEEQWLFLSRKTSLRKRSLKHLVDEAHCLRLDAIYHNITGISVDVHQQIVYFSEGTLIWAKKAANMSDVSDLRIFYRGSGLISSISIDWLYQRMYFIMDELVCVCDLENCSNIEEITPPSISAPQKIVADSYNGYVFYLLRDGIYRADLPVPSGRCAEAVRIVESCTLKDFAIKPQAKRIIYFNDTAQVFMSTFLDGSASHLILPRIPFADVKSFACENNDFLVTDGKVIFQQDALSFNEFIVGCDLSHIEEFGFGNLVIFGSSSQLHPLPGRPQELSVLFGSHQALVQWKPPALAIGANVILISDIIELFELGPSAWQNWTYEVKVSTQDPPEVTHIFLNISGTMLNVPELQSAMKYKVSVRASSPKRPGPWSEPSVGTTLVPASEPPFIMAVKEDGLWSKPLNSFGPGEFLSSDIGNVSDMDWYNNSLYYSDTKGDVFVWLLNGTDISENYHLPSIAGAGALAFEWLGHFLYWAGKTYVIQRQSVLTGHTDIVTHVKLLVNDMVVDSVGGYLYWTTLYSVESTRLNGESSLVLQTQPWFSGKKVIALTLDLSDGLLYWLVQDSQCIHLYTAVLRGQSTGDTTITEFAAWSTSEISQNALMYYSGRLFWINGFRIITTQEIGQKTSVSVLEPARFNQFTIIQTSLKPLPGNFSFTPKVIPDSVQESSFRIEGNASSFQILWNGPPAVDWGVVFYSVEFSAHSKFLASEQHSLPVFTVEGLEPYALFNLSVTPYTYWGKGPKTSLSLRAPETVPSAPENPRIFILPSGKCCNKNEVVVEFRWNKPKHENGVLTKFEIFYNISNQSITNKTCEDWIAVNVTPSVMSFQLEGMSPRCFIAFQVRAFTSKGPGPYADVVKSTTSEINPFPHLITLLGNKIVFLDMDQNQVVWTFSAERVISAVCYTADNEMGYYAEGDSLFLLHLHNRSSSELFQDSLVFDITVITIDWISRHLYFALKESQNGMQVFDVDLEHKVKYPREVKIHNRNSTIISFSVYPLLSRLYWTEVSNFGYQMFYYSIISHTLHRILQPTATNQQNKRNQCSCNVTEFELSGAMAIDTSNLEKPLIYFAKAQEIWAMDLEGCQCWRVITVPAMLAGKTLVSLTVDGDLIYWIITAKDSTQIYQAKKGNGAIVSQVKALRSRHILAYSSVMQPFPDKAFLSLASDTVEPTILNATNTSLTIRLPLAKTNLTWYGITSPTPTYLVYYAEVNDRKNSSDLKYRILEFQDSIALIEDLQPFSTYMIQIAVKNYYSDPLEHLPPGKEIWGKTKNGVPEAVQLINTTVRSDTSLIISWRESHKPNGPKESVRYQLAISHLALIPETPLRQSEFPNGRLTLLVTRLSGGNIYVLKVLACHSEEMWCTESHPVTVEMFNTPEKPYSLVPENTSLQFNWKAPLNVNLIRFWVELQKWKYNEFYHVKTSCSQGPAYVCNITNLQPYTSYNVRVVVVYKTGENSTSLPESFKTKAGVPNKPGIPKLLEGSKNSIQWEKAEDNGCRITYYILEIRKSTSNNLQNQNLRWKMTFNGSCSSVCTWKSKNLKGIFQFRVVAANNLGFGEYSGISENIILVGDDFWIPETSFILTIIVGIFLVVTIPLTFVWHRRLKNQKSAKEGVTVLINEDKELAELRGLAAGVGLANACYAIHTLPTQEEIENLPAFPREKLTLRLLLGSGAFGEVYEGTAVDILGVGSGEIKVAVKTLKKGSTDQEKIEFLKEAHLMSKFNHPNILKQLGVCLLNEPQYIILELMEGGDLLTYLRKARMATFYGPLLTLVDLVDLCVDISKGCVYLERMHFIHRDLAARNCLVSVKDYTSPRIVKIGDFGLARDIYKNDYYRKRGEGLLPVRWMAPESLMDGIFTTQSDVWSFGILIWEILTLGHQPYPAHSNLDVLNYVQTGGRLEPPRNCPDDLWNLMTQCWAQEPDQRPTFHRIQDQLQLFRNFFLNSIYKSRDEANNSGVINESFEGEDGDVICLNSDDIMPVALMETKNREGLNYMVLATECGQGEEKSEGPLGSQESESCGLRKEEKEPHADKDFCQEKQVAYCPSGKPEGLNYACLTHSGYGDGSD

[4] = target: Ribosomal protein S6 kinase alpha-1 (Homo sapiens) (UniProt Q15418); conditions: dose 100.0 nM
[5] = target: Serine/threonine-protein kinase PLK1 (Homo sapiens, UniProt P53350); experiment: Inhibition of PLK1 (unknown origin)
[6] = target: Protein kinase C alpha type (Homo sapiens, UniProt P17252); experiment: Inhibition of PRKCA (unknown origin)
[7] = target: Mitogen-activated protein kinase 3 (Homo sapiens, UniProt P27361); experiment: Inhibition of MAPK3 (unknown origin)
[8] = target: T3, Platelet-derived growth factor receptor alpha (Homo sapiens, UniProt P16234); conditions: dose 100.0 nM
T3 sequence (P16234 whole entry): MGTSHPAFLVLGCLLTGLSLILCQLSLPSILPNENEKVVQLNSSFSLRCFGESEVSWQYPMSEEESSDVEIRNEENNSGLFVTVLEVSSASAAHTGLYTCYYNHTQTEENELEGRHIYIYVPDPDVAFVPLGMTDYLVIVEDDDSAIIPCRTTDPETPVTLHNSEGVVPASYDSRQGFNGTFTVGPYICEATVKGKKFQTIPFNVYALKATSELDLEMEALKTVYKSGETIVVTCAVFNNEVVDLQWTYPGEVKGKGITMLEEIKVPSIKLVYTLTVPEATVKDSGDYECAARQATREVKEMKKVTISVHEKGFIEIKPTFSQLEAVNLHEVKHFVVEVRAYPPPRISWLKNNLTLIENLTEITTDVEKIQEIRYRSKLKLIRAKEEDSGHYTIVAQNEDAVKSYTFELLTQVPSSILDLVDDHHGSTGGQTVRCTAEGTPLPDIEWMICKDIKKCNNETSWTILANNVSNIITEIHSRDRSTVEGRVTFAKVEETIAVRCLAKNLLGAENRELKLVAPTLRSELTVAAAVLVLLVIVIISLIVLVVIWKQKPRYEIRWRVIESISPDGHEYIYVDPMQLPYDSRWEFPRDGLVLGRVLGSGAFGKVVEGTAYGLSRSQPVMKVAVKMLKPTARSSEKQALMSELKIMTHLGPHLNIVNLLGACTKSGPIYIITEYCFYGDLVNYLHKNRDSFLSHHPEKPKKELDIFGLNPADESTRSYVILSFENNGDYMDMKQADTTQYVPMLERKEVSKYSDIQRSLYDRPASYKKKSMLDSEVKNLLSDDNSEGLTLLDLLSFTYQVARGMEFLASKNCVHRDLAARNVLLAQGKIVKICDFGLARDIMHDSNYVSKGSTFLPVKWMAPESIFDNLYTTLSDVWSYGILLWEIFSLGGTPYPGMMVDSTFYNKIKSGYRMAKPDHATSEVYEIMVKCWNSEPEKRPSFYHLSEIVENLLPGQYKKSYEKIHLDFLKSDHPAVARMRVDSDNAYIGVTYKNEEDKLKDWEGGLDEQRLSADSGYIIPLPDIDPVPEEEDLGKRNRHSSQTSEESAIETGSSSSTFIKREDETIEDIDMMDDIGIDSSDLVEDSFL

[9] = target: Serine/threonine-protein kinase PAK 4 (Homo sapiens, UniProt O96013); experiment: Inhibition of PAK4 (unknown origin)
Ephrin type-A receptor 3 = Ephrin type-A receptor 3 (Homo sapiens, UniProt P29320); experiment: Inhibition of EPHA3 (unknown origin)
[10] = target: Receptor tyrosine-protein kinase erbB-2 (Homo sapiens, UniProt P04626); experiment: Inhibition of ERBB2 (unknown origin)
[11] = target: Calcium/calmodulin-dependent protein kinase type 1D (Homo sapiens, UniProt Q8IU85); conditions: dose 100.0 nM
MV4-11 = experiment: Antiproliferative activity against human MV4-11 cells measured after 72 hrs by Alamar blue staining based analysis; type: functional, cell-based; conditions: MV4-11, 72 h
In short: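 Cells were exposed for 72 h at 37 °C under 5% CO2 to compound made up as DMSO stock and diluted in culture medium. Proliferation was then read by Alamar Blue.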

[12] = target: T3, Platelet-derived growth factor receptor alpha; experiment: Inhibition of PDGFRA (unknown origin)
Rhodopsin kinase GRK7 = Rhodopsin kinase GRK7 (Homo sapiens, UniProt Q8WTQ7); experiment: Inhibition of GRK7 (unknown origin)
[13] = target: MAP kinase-activated protein kinase 5 (Homo sapiens, UniProt Q8IW41); experiment: Inhibition of MAPKAPK5 (unknown origin)
[14] = target: Calcium/calmodulin-dependent protein kinase type IV (Homo sapiens, UniProt Q16566); experiment: Inhibition of CAMK4 (unknown origin)
[15] = target: Dual specificity tyrosine-phosphorylation-regulated kinase 3 (Homo sapiens, UniProt O43781); experiment: Inhibition of DYRK3 (unknown origin)
[16] = target: Tyrosine-protein kinase Fyn (Homo sapiens, UniProt P06241); experiment: Inhibition of FYN (unknown origin)
SRSF protein kinase 1 = SRSF protein kinase 1 (Homo sapiens, UniProt Q96SB4); experiment: Inhibition of SRPK1 (unknown origin)
Insulin receptor = Insulin receptor (Homo sapiens, UniProt P06213); experiment: Inhibition of INSR (unknown origin)
[17] = target: Tyrosine-protein kinase Srms (Homo sapiens, UniProt Q9H3Y6); experiment: Inhibition of SRMS (unknown origin)
Sequence of Tyrosine-protein kinase Srms (Q9H3Y6 whole entry): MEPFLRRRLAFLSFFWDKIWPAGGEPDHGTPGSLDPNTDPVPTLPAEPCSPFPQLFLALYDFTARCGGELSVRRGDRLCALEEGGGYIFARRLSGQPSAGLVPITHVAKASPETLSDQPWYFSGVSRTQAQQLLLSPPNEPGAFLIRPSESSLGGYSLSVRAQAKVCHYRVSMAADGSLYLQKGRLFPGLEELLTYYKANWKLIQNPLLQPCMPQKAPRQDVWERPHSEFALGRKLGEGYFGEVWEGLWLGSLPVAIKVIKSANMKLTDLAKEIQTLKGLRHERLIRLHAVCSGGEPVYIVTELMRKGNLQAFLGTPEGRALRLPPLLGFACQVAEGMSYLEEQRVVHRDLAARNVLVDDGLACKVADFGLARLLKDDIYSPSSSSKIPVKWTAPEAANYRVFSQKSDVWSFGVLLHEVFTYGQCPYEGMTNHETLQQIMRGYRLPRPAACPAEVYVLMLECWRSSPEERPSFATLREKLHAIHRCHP

[18] = target: Tyrosine-protein kinase receptor TYRO3 (Homo sapiens) (UniProt Q06418); conditions: dose 100.0 nM
Ephrin type-B receptor 1 = Ephrin type-B receptor 1 (Homo sapiens, UniProt P54762); experiment: Inhibition of EPHB1 (unknown origin)
[19] = target: Tyrosine-protein kinase SYK (Homo sapiens, UniProt P43405); experiment: Inhibition of SYK (unknown origin)
[20] = target: Protein kinase C gamma type (Homo sapiens, UniProt P05129); experiment: Inhibition of PRKCG (unknown origin)
[21] = target: Rho-associated protein kinase 2 (Homo sapiens, UniProt O75116); conditions: dose 100.0 nM
[22] = target: Misshapen-like kinase 1 (Homo sapiens) (UniProt Q8N4C8); conditions: dose 100.0 nM
[23] = target: Tyrosine-protein kinase ITK/TSK (Homo sapiens, UniProt Q08881); experiment: Inhibition of ITK (unknown origin)
BaF3 [24] = experiment: Antiproliferative activity against mouse BaF3 cells harboring TEL-JAK3 measured after 72 hrs by Alamar blue staining based analysis; type: functional, cell-based; conditions: BaF3, 72 h
In short: (§1)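 Murine Ba/F3 cells carrying TEL/JAK2 or TEL/JAK3 fusions, grown in DMEM with 10% fetal calf serum. Compound stocks in DMSO were diluted in culture medium. Proliferation was read by Alamar Blue after 72 h incubation at 37 °C under 5% CO2.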

[25] = target: Tyrosine-protein kinase Blk (Homo sapiens, UniProt P51451); experiment: Inhibition of BLK (unknown origin)
[26] = target: Serine/threonine-protein kinase Chk1 (Homo sapiens, UniProt O14757); experiment: Inhibition of CHEK1 (unknown origin)
[27] = target: T2, Proto-oncogene tyrosine-protein kinase ROS; experiment: Inhibition of ROS1 (unknown origin)
[28] = target: Tyrosine-protein kinase FRK (Homo sapiens, UniProt P42685); experiment: Inhibition of FRK (unknown origin)
BaF3 [29] = experiment: Antiproliferative activity against mouse BaF3 cells harboring TEL-JAK2 measured after 72 hrs by Alamar blue staining based analysis; type: functional, cell-based; conditions: BaF3, 72 h; in short: as §1
[30] = target: Aurora kinase C (Homo sapiens) (UniProt Q9UQB9); conditions: dose 100.0 nM
[31] = target: Mitogen-activated protein kinase 1 (Homo sapiens, UniProt P28482); experiment: Inhibition of MAPK1 (unknown origin)
Sequence of Mitogen-activated protein kinase 1 (P28482 whole entry): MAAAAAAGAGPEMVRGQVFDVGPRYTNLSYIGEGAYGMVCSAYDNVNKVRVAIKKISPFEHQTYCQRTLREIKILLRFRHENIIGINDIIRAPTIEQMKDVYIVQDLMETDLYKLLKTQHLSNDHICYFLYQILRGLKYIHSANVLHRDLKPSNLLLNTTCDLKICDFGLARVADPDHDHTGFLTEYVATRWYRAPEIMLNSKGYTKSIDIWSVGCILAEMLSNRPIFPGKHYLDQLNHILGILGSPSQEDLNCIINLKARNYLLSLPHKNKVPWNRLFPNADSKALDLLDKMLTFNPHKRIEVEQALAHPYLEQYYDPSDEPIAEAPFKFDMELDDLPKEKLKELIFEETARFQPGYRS

Homo sapiens = species on record: Homo sapiens; conditions: dose 100.0 nM
[32] = target: Tyrosine-protein kinase Fer (Homo sapiens, UniProt P16591); experiment: Inhibition of FER (unknown origin)
[33] = target: Mitogen-activated protein kinase kinase kinase 9 (Homo sapiens, UniProt P80192); conditions: dose 100.0 nM
[34] = target: Serine/threonine-protein kinase pim-1 (Homo sapiens, UniProt P11309); experiment: Inhibition of PIM1 (unknown origin)
[35] = target: Glycogen synthase kinase-3 alpha (Homo sapiens, UniProt P49840); experiment: Inhibition of GSK3alpha (unknown origin)
[36] = target: Serine/threonine-protein kinase 25 (Homo sapiens, UniProt O00506); experiment: Inhibition of STK25 (unknown origin)
[37] = target: Tyrosine-protein kinase ABL1 (Homo sapiens) (UniProt P00519); conditions: dose 100.0 nM
[38] = target: Fibroblast growth factor receptor 1 (Homo sapiens, UniProt P11362); experiment: Inhibition of FGFR1 (unknown origin)
SRSF protein kinase 2 = SRSF protein kinase 2 (Homo sapiens, UniProt P78362); experiment: Inhibition of SRPK2 (unknown origin)
[39] = target: T1, Serine/threonine-protein kinase B-raf; experiment: Inhibition of BRAF (unknown origin)

T1 sequence (P15056 whole entry): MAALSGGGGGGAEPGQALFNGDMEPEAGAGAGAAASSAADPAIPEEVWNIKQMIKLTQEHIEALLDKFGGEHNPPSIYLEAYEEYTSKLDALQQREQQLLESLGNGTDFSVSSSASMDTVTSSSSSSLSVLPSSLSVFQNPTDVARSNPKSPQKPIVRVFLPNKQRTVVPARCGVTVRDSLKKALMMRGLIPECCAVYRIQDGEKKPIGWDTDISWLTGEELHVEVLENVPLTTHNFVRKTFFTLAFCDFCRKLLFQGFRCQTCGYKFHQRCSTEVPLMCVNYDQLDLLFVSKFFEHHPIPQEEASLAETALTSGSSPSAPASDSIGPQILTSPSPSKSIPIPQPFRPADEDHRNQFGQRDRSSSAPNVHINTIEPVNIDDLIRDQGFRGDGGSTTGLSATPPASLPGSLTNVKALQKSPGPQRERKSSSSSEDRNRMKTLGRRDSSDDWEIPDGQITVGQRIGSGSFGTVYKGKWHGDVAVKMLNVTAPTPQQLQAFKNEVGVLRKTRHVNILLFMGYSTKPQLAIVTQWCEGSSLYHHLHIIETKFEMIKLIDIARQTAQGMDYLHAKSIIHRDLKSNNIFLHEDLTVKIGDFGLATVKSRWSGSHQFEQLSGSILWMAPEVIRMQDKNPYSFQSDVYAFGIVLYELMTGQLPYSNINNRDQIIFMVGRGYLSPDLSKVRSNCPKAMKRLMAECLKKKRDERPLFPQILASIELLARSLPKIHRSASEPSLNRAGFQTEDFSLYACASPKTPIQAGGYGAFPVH

N#CCNC(=O)c1ccc(-c2ccnc(Nc3ccc(N4CCOCC4)cc3)n2)cc1 [MOMELOTINIB]
0.724 µM: IC50 (BaF3 [29])
3 µM: IC50 (MV4-11)
< 50%: inhibition [2] | inhibition [3] | inhibition [4] | inhibition [8] | inhibition [11] | inhibition [18] | inhibition [22] | inhibition [30] | inhibition [33] | inhibition [37]
> 50%: inhibition [21] | inhibition (Homo sapiens)
2.35 µM: IC50 (BaF3 [24])
< 1 µM: IC50 [1] | IC50 [9] | IC50 [12] | IC50 (Ephrin type-B receptor 1) | IC50 [19] | IC50 [20] | IC50 [27] | IC50 [31] | IC50 [39]
> 1 µM: IC50 [5] | IC50 [6] | IC50 [7] | IC50 (Ephrin type-A receptor 3) | IC50 [10] | IC50 (Rhodopsin kinase GRK7) | IC50 [13] | IC50 [14] | IC50 [15] | IC50 [16] | IC50 (SRSF protein kinase 1) | IC50 (Insulin receptor) | IC50 [17] | IC50 [23] | IC50 [25] | IC50 [26] | IC50 [28] | IC50 [32] | IC50 [34] | IC50 [35] | IC50 [36] | IC50 [38] | IC50 (SRSF protein kinase 2)
